Reference: ChEMBL document CHEMBL1130404, “Synthesis and evaluation of polycyclic pyrazolo[3,4-d]pyrimidines as PDE1 and PDE5 cGMP phosphodiesterase inhibitors” (J Med Chem, 1997)

Experiments:
[1] = molecular target: cGMP-specific 3',5'-cyclic phosphodiesterase (Bos taurus, UniProt Q28156); assay: Inhibition of phosphodiesterase 5 from bovine lung
In short: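 Purified bovine lung enzyme in 50 mM Tris-HCl (pH 7.5), 2 mM MgCl2, 0.1 mg/mL BSA with 1 μM [3H]cGMP as substrate, incubated 30 min at 30 °C. IC50 derived from percent inhibition plotted against log molar concentration; run in duplicate, mean of two reported.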

Phosphodiesterase 1 = Phosphodiesterase 1 (Bos taurus, UniProt Q01061+P14100); assay: Inhibition of phosphodiesterases PDE1 from bovine aorta; type: protein assay
In short: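 Bovine aorta enzyme; 50 mM Tris-HCl pH 7.5, 2 mM MgCl2, 0.1 mg/mL BSA, 1 mM CaCl2, 0.1 μM calmodulin, 1 μM [3H]cGMP substrate; 30 min at 30 °C. IC50 read from % inhibition vs log molar concentration curve; duplicates, mean reported.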

[2] = molecular target: 3',5'-cyclic-nucleotide phosphodiesterase (Bos taurus, UniProt A0A3Q1M1E8); assay: Inhibition of Phosphodiesterase 3 from bovine heart
In short: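 Enzymes purified from bovine heart (PDE3) or canine kidney (PDE4); 1 μM [3H]cAMP substrate, 50 mM Tris-HCl pH 7.5, 2 mM MgCl2, 0.1 mg/mL BSA, 30 min at 30 °C. IC50 taken from % inhibition vs log molar concentration; duplicates, mean reported.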

Rattus norvegicus [3] = assay: Antihypertensive activity in spontaneously hypertensive rats at 25 mg/kg administered orally; type: functional; settings: route oral
In short: (§1)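 Spontaneously hypertensive rats dosed orally with aqueous solution or suspension in 0.4% methylcellulose vehicle. Value is peak change in mean arterial pressure relative to a vehicle-treated control group.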

Rattus norvegicus [4] = assay: Antihypertensive activity in spontaneously hypertensive rats at 10 mg/kg administered orally; type: functional; settings: route oral; in short: as §1
[5] = molecular target: T1, cGMP-dependent 3',5'-cyclic phosphodiesterase (Bos taurus, UniProt P14099); assay: Inhibition of Phosphodiesterase 2 from bovine adrenal cortex
T1 sequence (P14099 whole entry): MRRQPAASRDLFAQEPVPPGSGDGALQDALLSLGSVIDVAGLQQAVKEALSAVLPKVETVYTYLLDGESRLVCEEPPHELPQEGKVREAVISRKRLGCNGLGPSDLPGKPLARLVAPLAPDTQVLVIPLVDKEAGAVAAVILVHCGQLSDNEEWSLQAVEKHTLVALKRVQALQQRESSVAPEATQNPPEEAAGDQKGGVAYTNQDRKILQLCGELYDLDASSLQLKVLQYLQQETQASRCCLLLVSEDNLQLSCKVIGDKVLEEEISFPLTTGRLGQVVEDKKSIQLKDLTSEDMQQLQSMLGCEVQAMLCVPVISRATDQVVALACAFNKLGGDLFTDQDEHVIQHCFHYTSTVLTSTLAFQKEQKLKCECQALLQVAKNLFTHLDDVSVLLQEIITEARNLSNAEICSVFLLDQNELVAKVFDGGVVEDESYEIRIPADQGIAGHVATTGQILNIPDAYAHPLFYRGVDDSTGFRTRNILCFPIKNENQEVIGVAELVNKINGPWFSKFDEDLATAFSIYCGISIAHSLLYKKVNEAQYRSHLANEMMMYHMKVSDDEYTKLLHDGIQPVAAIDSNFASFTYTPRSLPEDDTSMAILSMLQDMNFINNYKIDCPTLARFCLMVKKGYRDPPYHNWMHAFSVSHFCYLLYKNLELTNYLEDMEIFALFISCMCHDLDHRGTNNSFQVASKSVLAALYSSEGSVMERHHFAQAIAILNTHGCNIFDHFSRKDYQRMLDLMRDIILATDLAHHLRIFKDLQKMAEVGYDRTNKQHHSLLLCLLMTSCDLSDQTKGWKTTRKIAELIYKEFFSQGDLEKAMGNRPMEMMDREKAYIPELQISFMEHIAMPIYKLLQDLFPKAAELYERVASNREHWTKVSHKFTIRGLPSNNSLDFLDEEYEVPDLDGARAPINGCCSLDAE
In short: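 Recombinant bovine adrenal cortex enzyme; [3H]cAMP substrate in 50 mM Tris-HCl pH 7.5, 2 mM MgCl2, 0.1 mg/mL BSA, mixture also holding 5 μM cGMP; 30 min, 30 °C. IC50 from inhibition vs log molar concentration curve; duplicate determinations averaged.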

[6] = molecular target: Phosphodiesterase 4 (Canis familiaris); assay: Inhibition of phosphodiesterase PDE4 from canine kidney

3',5'-cyclic-nucleotide phosphodiesterase, sequence (A0A3Q1M1E8 1-1126): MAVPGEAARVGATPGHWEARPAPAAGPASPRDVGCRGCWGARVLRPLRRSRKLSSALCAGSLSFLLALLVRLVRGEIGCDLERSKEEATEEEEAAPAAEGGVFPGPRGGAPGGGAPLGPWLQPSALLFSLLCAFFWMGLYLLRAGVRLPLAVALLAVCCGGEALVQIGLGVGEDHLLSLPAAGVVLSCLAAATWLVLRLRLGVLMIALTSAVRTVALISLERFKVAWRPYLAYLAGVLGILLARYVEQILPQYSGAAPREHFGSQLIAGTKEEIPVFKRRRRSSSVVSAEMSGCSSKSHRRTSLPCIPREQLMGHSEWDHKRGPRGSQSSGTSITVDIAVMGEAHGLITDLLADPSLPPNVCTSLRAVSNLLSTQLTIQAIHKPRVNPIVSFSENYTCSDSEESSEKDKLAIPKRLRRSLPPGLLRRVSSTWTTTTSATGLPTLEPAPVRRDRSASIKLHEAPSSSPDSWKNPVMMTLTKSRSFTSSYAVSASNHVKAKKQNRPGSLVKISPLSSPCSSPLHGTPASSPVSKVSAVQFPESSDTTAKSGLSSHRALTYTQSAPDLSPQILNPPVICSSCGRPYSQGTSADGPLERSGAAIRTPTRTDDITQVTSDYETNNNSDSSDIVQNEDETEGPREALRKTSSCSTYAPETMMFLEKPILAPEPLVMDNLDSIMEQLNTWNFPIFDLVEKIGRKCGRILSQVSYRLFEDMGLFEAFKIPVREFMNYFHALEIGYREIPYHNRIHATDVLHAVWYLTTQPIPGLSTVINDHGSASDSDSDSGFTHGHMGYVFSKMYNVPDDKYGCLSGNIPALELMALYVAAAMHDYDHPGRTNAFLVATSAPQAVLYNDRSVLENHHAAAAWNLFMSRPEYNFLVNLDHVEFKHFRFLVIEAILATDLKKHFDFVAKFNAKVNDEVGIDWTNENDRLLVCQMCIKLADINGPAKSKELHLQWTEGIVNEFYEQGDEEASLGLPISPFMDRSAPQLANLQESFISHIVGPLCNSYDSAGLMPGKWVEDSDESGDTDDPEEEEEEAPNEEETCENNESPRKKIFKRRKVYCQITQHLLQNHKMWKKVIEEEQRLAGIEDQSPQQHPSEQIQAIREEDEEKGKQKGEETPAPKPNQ

| SMILES | IC50 [1] [µM] | IC50 (Phosphodiesterase 1) [µM] | IC50 [2] [µM] | Delta mmHg (Rattus norvegicus [3]) | Delta mmHg (Rattus norvegicus [4]) | Delta mmHg (Rattus norvegicus [4]; 10 mg/kg) | IC50 [5] [µM] | IC50 [6] [µM] |
| --- | --- | --- | --- | --- | --- | --- | --- | --- |
| CN1C(=O)c2cnn(Cc3ccccc3)c2N2C1=N[C@@H]1CCC[C@@H]12 (racemic) | 3.1 | 29 | 55 | -14 | – | – | – | – |
| CC(C)[C@@H]1CN2C(=N1)N(C)C(=O)c1c2nn(C)c1Cc1ccccc1 | 0.1 | 0.02 | 90 | – | – | – | – | – |
| CN1C(=O)c2c(Cc3ccccc3)n[nH]c2N2C1=N[C@@H]1CCC[C@@H]12 (racemic) | 0.19 | 1.1 | > 100 | -16 | – | – | – | – |
| CN1C(=O)c2c(nn(C)c2Cc2ccccc2)N2CC(C)(C)N=C12 | 0.14 | 0.018 | 42 | – | – | – | – | – |
| Cc1nc2c(n1Cc1ccccc1)C(=O)N(C)C1=N[C@@H]3CCC[C@@H]3N12 | – | – | – | – | -28 | – | – | – |
| Cc1n[nH]c2c1C(=O)N(C)C1=N[C@@H]3CCC[C@@H]3N12 | 2.9 | 18 | > 100 | – | -7 | – | – | – |
| CN1C(=O)c2c(Cc3ccccc3)nn(C)c2N2C1=N[C@@H]1CCC[C@@H]12 (racemic) | 0.4 | 0.85 | 29 | – | – | – | – | – |
| CN1C(=O)c2c(nn(C)c2Cc2ccccc2)N2C1=N[C@@H]1CCC[C@@H]12 | 0.1 | 0.055 | 80 | – | – | -26 | – | – |
| Cc1nn(Cc2ccccc2)c2c1C(=O)N(C)C1=N[C@@H]3CCC[C@@H]3N12 | 1 | 2 | 50 | – | -3 | – | – | – |
| CN1C(=O)c2c(nn(C)c2Cc2ccccc2)N2CC3(CCCC3)N=C12 | 0.075 | 0.06 | 55 | – | -33 | – | 11 | 0.23 |
| CN1C(=O)c2c(nn(Cc3ccccc3)c2-c2ccccc2)N2C1=N[C@@H]1CCC[C@@H]12 | 2.1 | 0.54 | 55 | – | 1 | – | – | – |
| CN1C(=O)c2c(nn(C)c2Cc2ccccc2)N2C1=N[C@@H]1CCC[C@@H]12 (racemic) | 0.14 | 0.16 | 85 | – | – | -18 | – | – |
